Bioassay records as filed in PubChem.
Most compounds without a hit are left out; they make up all but 3.7% or so of the library.
ERAP1 inh: human ERAP1 aminopeptidase inhibitors, primary screen, biochemical, single point, plate reader; Endoplasmic reticulum aminopeptidase 1 (Homo sapiens), Q9NZ08; recombinant ERAP1, Leu-AMC fluorescence, 60 min; inhibition, % at 10.7 µM; hit rate 0.15% among 340,000; AID 652197, 2013;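 active means mean replicate inhibition of at least 30%, or all replicates individually reaching that 30% level; inactive means mean below 30% and not every replicate reaching it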;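 further: 0% = neutral control wells and 100% = L-leucinethiol positive control wells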
E-sel inducer: E-selectin induction in HUVECs, primary screen, imaging, HUVEC, immunofluorescence imaging, single point; P16581; normalized: neutral wells 0, TNF-alpha wells 100; activation, % at 7.58 µM; hit rate 0.37% among 260,000; AID 686992, 2013;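 active means mean E-selectin-positive cell signal at least 10% of the positive control, reached in at least 60% of replicates, without over 20% cell loss; inconclusive means no rule given, readout overlaps actives, possibly toxicity-flagged; inactive means the rest, including those meeting only one limit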
Target sequence (P16581 whole entry, looked up): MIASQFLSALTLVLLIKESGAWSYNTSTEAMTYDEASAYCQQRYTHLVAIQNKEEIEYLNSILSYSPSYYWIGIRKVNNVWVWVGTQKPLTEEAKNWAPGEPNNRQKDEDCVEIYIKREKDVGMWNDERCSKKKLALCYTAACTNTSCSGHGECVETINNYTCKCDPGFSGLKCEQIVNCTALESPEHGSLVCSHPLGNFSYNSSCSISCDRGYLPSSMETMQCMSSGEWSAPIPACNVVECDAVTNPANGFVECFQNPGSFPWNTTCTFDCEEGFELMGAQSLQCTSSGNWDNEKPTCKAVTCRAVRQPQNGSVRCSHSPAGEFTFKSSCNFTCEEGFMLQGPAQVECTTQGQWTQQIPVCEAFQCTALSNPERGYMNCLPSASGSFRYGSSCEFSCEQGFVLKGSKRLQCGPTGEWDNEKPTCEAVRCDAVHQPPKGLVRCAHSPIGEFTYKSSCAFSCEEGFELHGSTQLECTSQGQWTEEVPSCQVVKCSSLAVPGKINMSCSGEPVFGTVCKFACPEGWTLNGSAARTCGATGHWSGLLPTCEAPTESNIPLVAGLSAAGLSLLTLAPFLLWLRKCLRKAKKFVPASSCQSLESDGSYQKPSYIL
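Read-out basis: % PE-positive cells; Test system: HUVEC primary endothelial cells; Technique: immunofluorescence imaging; Dosing: single-point compound dose.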
CFTR F508del cor: F508del CFTR correction, initial screen, CFBE line, single point. CFBE cells, YFP halide quenching; stimulated with forskolin plus potentiator P3; % fluorescence drop versus neutral controls. hit rate 0.36% among 350,000. AID 720511, 2013. activity (quench increase), % at 7.58 µM;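 active means mean added fluorescence quench of at least 8% versus neutral control, with both replicates also reaching 8%; inconclusive means only one of the mean or replicate conditions met; inactive means mean below 8% and not both replicates reaching 8%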;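 further: cells transiently co-express mutant CFTR-F508del with the halide-sensitive YFP; corrector assay measuring rescue of mutant channel to the surface after 24 h compound exposure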
FGF22 binding: binders of human FGF22 protein, primary screen, FGF22 synaptogenesis inhibitor project, biophysical, thermal shift, single point. Fibroblast growth factor 22 (Homo sapiens), Q9HCT0. activity (Tm shift, normalised), % at 9.99 µM. recombinant FGF22 thermal shift, SYPRO orange fluorescence; percent of sucrose octasulfate shift, DMSO zero. hit rate 1.5% among 340,000;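 active means mean Tm shift, scaled 0 neutral to 100 positive control, at about 1.3% or above, every replicate too, limit read from the data; inconclusive means no clear call, values can overlap the other calls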
DENV2 CPE: inhibitors of DENV2 cytopathic effect, primary screen, cell-based, plate reader, single concentration | CPE inhibition, % at 9.99 µM | hit rate 1.7% among 350,000 | DENV2-infected cells, cytopathic effect rescue | AID 651640, 2012; in the data active means CPE inhibition above about 20%, passing the limit was not always enough; inconclusive means no clear call, values can overlap the other calls; tested in BHK-21 cells;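 further: 0% = median of neutral control wells and 100% = median of positive control wells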
* marks the source's active call; other numbers are inactive results; ? = inconclusive; nt = not tested or not shown.

SMILES	ERAP1 inh	E-sel inducer	CFTR F508del cor	FGF22 binding	DENV2 CPE
C[C@H]1CN([C@@H](C)CO)S(=O)(=O)c2ccc(-c3ccccc3F)cc2O[C@H]1CN(C)Cc1ccncc1	-3	0	3	0	21*
N#CC1CC(c2ccc([N+](=O)[O-])cc2)=NN1c1ccc([N+](=O)[O-])cc1 (configuration not stated)	1	0	1	44*	-3
CCOCc1c(C(=O)Nc2ccc(OC)nc2)oc2ccccc12	55*	nt	0	0	8
COc1cccc(NC(=O)C(=O)c2cn(CC(=O)N3CCCC3)c3ccccc23)c1	-2	nt	-2	0	16
COc1ccc(OC2C(=O)N(c3cc(C)ccc3C)C2c2ccc(OC)c(OC)c2)cc1 (configuration not stated)	nt	0	nt	nt	nt
O=C(O)c1c(-c2ccccc2)c(-c2ccccc2)nc2ccccc12	-3	nt	0	43*	-2
O=C(NCC[C@H]1CC[C@@H](NC(=O)c2cnccn2)[C@@H](CO)O1)c1ccc2c(c1)OCO2	1	0	0	0	1
CN(C)S(=O)(=O)c1ccc(C(=O)OCC(=O)Nc2sc3c(c2C#N)CCCCC3)cc1	-3	nt	-3	0	13
Cc1ccc(S(=O)(=O)Nc2ccc3c(c2)C(=O)N([C@@H](C)CO)C[C@@H](C)[C@@H](CN(C)S(=O)(=O)c2c(C)noc2C)OCCCC[C@@H](C)O3)cc1	-1	nt	1	0	28*
O=C(O)c1ccccc1C(=O)OC1CCCC2CCCC21 (configuration not stated)	-6	0	-1	43*	0
CO[C@H]1CN(C)C(=O)c2cc(NC(C)=O)ccc2OC[C@@H](C)N(C(=O)c2ccccc2)C[C@@H]1C	-2	0	nt	1	24*
COC(=O)C1C(c2ccc(N(C)C)cc2)C(C(=O)OC)S(=O)(=O)CS1(=O)=O (configuration not stated)	-5	0	0	43*	nt
CN(C)CC(=O)N1[C@@H](C#N)[C@@H](c2ccc(C#CC3CCCC3)cc2)[C@@H]1CO	3	0	2	0	39*
COc1ccc([C@@H]2[C@@H]3C(=O)N(C(C)(C)C)C(=O)[C@@H]3[C@]3(Cc4ccc(Cl)cc4)C(=O)N(c4ccc(C)cc4)C(=O)N23)cc1	8	0	2	0	-8
COc1ccc2[nH]c(=O)c(CN(CC3CCCO3)C(=S)Nc3ccc(C)cc3)cc2c1 (configuration not stated)	-1	nt	0	43*	19
COC(=O)c1c(-c2ccc(SC)cc2)sc2ccc(OC)cc12	2	0	0	0	0
COCC(=O)Nc1ccc2c(c1)C(=O)N(C)[C@@H]1CC[C@H](CC(=O)NC3CCCC3)O[C@@H]1CO2	nt	0	-2	0	?
COc1ccc2c3c([nH]c2c1)[C@@H](CO)N(C(=O)c1ccccc1)CC31CN(C(=O)Nc2cccc(F)c2)C1	-4	1	-3	0	-2
O=C(CSc1nnc2n1CCCCC2)NCc1ccccc1	1	0	-1	43*	3
C[C@H](CO)N1C[C@H](C)[C@@H](CN(C)Cc2ccc(-c3ccccc3)cc2)Oc2c(NC(=O)c3nc4ccccc4s3)cccc2C1=O	3	0	-2	0	-8
Cc1cc(=O)n(C)c2ccccc12	-1	5	1	43*	-2
C/C(=N\NC(=O)CSc1nc2ccccc2[nH]1)c1ccncc1	2	nt	0	43*	-4
COc1ccc(CN(C)C[C@@H]2Oc3ccc(NS(=O)(=O)c4cccs4)cc3C(=O)N([C@H](C)CO)C[C@H]2C)cc1	1	-21	-1	0	31*
CC1(C)CC(=O)C/C(=N/NC(=O)c2ccc(-c3ccccc3)cc2)C1	-1	3	nt	0	1
CC(=O)N(C)C[C@H]1Oc2ncc(C#CC3(O)CCCC3)cc2C(=O)N([C@H](C)CO)C[C@@H]1C	-1	0	-2	0	7
SMILES	ERAP1 inh	E-sel inducer	CFTR F508del cor	FGF22 binding	DENV2 CPE
C=CCNC(=O)[C@@H]1[C@H]2C(=O)O[C@H](c3ccccc3)[C@H](c3ccccc3)N2[C@H](c2ccccc2OCCO)[C@@]12C(=O)N(C(=O)OCCOC)c1ccc(C#CC3(O)CCCCCC3)cc12	-3	nt	3	nt	6
C[C@@H]1CN([C@H](C)CO)C(=O)c2cccc(NC(=O)NC3CCCCC3)c2O[C@@H]1CN(C)C(=O)Nc1ccc2c(c1)OCO2	-1	0	-2	0	6
C[C@@H]1CCCCO[C@H](CN(C)C(=O)Cc2ccccc2)[C@H](C)CN([C@@H](C)CO)C(=O)c2cc(NS(=O)(=O)c3ccc(Cl)cc3)ccc2O1	4	0	-1	0	6
CN(Cc1ccccc1)CC1CCCN(CCc2ccccc2F)C1 (configuration not stated)	-2	nt	2	0	39*
CN(C)C(CNC(=O)c1cccs1)c1ccco1 (configuration not stated)	-5	nt	1	0	35*
CN1C(=O)[C@@](O)(c2cn(C)c3ccccc23)c2ccccc21	-3	1	-2	0	-7
O=C(C[C@@H]1C=C[C@H](NC(=O)CC2CC2)[C@@H](CO)O1)NCC(F)(F)F	-2	0	0	0	0
Cc1cccc(S(=O)(=O)N2CC[C@@H]3[C@@H](CO)N(C)c4ccc(-c5ccc(C#N)cc5)cc4[C@@H]32)c1	1	0	4	0	45*
CCCC#Cc1ccc2c(c1)O[C@H](CN(C)CC1CC1)[C@H](C)CN([C@@H](C)CO)S2(=O)=O	0	0	-2	0	1
O=C(O)[C@@H]1CCCN1C(=O)c1ccccc1N1C(=O)[C@@H]2Cc3c([nH]c4ccccc34)C(c3cccc(Cl)c3)N2C1=O (some centres not stated)	33*	nt	-4	0	3
O=C1/C(=C\c2c(NCCOCCO)nc3ccccn3c2=O)SC(=S)N1Cc1ccco1	nt	73*	2	0	-4
C[C@@H]1CCCCO[C@@H](CN(C)S(=O)(=O)c2ccc(Cl)cc2)[C@H](C)CN([C@@H](C)CO)C(=O)c2cc(NS(=O)(=O)c3ccc(Cl)cc3)ccc2O1	nt	0	-3	0	5
COc1ccc(S(=O)(=O)Nc2ccc3c(c2)C(=O)N([C@@H](C)CO)C[C@H](C)[C@@H](CN(C)S(=O)(=O)c2ccccc2)OCCCC[C@@H](C)O3)cc1	nt	0	4	0	16
CCOc1ccc2nc(Cl)sc2c1	3	nt	0	43*	1
C[C@@H]1CN([C@@H](C)CO)C(=O)c2cccc(NS(=O)(=O)c3ccc(Cl)cc3)c2O[C@@H]1CN(C)Cc1ccncc1	3	0	-1	0	?
C[C@@H]1CN([C@H](C)CO)C(=O)c2cc(NC(=O)Nc3cccc4ccccc34)ccc2O[C@@H](C)CCCCO[C@@H]1CN(C)CC1CCCCC1	-2	1	1	0	45*
